An excerpt weighted towards active compounds, which were near 2.3% of everything screened.
STEP inh = STEP phosphatase inhibitors, primary screen, biochemical, fluorescence intensity, uHTS; 0.25% of 360,000 active; inhibition, % at 20 µM; Tyrosine-protein phosphatase non-receptor type 5 (Homo sapiens), P54829; recombinant STEP, OMFP fluorogenic substrate; AID 588621, 2011;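 active means inhibition at 20 µM, scaled per plate between control wells, above about 37%, limit read from the data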;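 further: 0% = DMSO with enzyme and substrate and 100% = substrate only without enzyme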
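Material: STEP (striatal-enriched tyrosine phosphatase) enzyme, cell-free; Compound dosing: 20 µM single dose in 1% DMSO; Technique: fluorescence read at 480 nm ex / 540 nm em; Times: reaction 20 min, ambient temperature; Medium: 50 mM Bis-Tris pH 6.0 with 2.5 mM DTT and 0.005% Tween 20; Also added: OMFP at 25 µM.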
SUMO1-SIM PPI = modulators of SUMO1 protein-protein interactions, primary screen, biochemical, uHTS; inhibition, % at 20 µM; SUMO1 binding to a labelled peptide, TR-FRET, 1 h; 0.33% of 360,000 active; in the data active means inhibition above about 37%
Target sequence (P63165 whole entry, looked up): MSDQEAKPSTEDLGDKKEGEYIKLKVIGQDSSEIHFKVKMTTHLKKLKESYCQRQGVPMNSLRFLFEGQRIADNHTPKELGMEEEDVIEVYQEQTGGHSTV
LMPTP inh = LMPTP phosphatase inhibitors, primary screen, biochemical, fluorescence intensity, uHTS. recombinant LMPTP-A, OMFP fluorogenic substrate. inhibition, % at 20 µM. 0.22% of 360,000 active;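 active means compounds that cut the enzyme signal by at least half of the control window in the single-dose screen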;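 further: plate controls were DMSO wells with enzyme plus substrate for no effect and substrate without enzyme for full effect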
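Assay system: LMPTP-A phosphatase enzyme | Input: 0.625 nM enzyme | Also added: Fluorogenic phosphatase substrate OMFP at 400 µM final | Compound dosing: One test concentration per compound, 20 µM, with 3% DMSO overall | Schedule: 50 min enzyme reaction at room temperature, protected from light | Signal: Fluorescence intensity | Benchmarks: no-enzyme and uninhibited controls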
DNMT1 block = human DNMT1 methyltransferase inhibitors, primary screen, biochemical, molecular beacon, fluorescence, HinP1I cleavage, uHTS; inhibition (reported as % activation of signal), % at 10 µM; 0.83% of 360,000 active; AID 588458, 2011; in the data active means inhibition above about 50%
Scp-1 inhibitor = Scp-1 phosphatase inhibitors, primary screen, biochemical, colorimetric, uHTS; Carboxy-terminal domain RNA polymerase II polypeptide A small phosphatase 1 (Homo …; Recombinant Scp1, phosphopeptide, malachite green phosphate absorbance; inhibition, % at 20 µM; 0.88% of 340,000 active; AID 493091, 2011;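 active means inhibition above about 50% at 20 µM, limit read from the data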;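 further: plate controls were DMSO wells with enzyme for no effect and wells lacking enzyme for full effect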
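Material: truncated SCP-1 phosphatase (76-261aa) / Buffer or medium: 50 mM Tris acetate pH 5.5, 0.005% Tween-20, 10 mM MgCl2 / Compound dosing: one concentration, 20 µM, with 1.0% DMSO / Incubation: 45 min room-temperature reaction, 5 min colour, 30 min stabiliser / Detection: colorimetric free-phosphate detection, absorbance 630 nm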
Rpn11 inh = Rpn11 (PSMD14) deubiquitinase inhibitors, primary screen, biochemical, fluorescence polarization, uHTS | human 26S proteasome, Ub4-pepOG fluorescence polarization; 20S core pre-blocked with epoxomicin | AID 588493, 2011 | 0.59% of 360,000 active | 26S proteasome non-ATPase regulatory subunit 14 (Homo sapiens), O00487 | inhibition, % at 20 µM;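 active means inhibition at 20 µM, scaled to each plate's controls, above about 33%, limit read from the data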
Scp1 confirm = Scp-1 phosphatase inhibitors, retest, confirmation, biochemical, colorimetric, single concentration; shares compounds with Scp-1 inhibitor; recombinant SCP-1 catalytic domain, phosphate release, malachite green absorbance; inhibition, % at 20 µM; 61% of 2,500 active; AID 540281, 2011;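 active means inhibition of at least 30% at 20 µM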;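 further: plate controls were DMSO with enzyme for no effect and buffer wells lacking enzyme for full effect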
MG interference = colorimetric readout interference by compounds, confirmation, artefact control for Scp-1 inhibitor project, biochemical, single concentration; shares compounds with Scp-1 inhibitor; Colorimetric interference counterscreen, malachite green absorbance 630 nm; apparent inhibition (interference), % at 20 µM; 2,500 tested, under 10 active;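 active means inhibition of at least 30% at 20 µM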;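 further: compounds added after enzyme reaction finished so only phosphate colour detection is probed; plate controls were DMSO wells with completed Scp-1 reaction for no effect and substrate wells lacking enzyme for full effect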
Scp-1 Tm shift = Scp-1 binding by thermal shift, confirmation, orthogonal assay for Scp-1 inhibitor project, biophysical, differential scanning fluorimetry; shares compounds with Scp-1 inhibitor; Recombinant SCP1, Sypro Orange thermal shift Tm; thermal shift relative to vanadate control, % at 40 µM; 25% of 1,500 active;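 active means substances whose mean melting-temperature shift, as a percentage of the reference inhibitor's shift, reaches about 5.3%, limit read from the data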;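 further: 0% = Tm of DMSO wells and 100% = Tm with sodium orthovanadate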
Beacon interf DR = spectral interference with molecular beacon fluorescence, dose response, artefact control for DNMT1 inhibitor project, biochemical, fluorescent molecular beacon; shares compounds with DNMT1 block; spectral interference counter-screen; IC50, µM; 200 tested, under 10 active; call rule not given here
DNMT1 inh conf = DNMT1 methyltransferase inhibitor retest, confirmation, biochemical, molecular beacon, fluorescence, single concentration; AID 602385, 2012; 8% of 2,300 active; DNMT1 molecular beacon HinP1I cleavage; inhibition, % at 10 µM; shares compounds with DNMT1 block;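 active means average inhibition of at least 30% in the single-concentration confirmation test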
Beacon interf = shows spectral interference in the DNMT1 beacon assay. shares compounds with DNMT1 block. DNMT1 molecular beacon spectral interference counterscreen, fluorescence 485/520. activation (fluorescence interference), % at 10 µM. 1% of 2,300 active;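 active means activation of at least 30% at 10 µM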;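 further: DNMT1 catalytic domain with a HinP1I cleavage step and a FAM/dabcyl DNA beacon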
Rpn11 inh conf = Rpn11 (PSMD14) deubiquitinase inhibitors, confirmation, biochemical, fluorescence polarization, single concentration. purified human 26S proteasome, Ub4-pepOG fluorescence polarization; proteasome pretreated with epoxomicin. 29% of 1,900 active. inhibition, % at 20 µM. shares compounds with Rpn11 inh
MMP-2 inh = MMP-2 enzyme inhibition, confirmation, counter-screen for RPN11 inhibitor project, biochemical, fluorescence, single concentration. AID 602330, 2012. shares compounds with Rpn11 inh. inhibition, % at 20 µM. 4% of 1,900 active. recombinant MMP-2, FRET peptide cleavage fluorescence;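 further: human MMP-2 activated beforehand with APMA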
Thrombin FP = bovine thrombin protease inhibition, confirmation, counter-screen for Rpn11 inhibitor project, biochemical, fluorescence polarization, single concentration | shares compounds with Rpn11 inh | bovine thrombin cleavage of Ub4-pepOG | inhibition, % at 20 µM | 13% of 1,900 active | AID 602333, 2012;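 active means mean inhibition at least 40% at 20 µM, or signal 3 deviations below plate average, so some actives read negative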;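 further: plate controls were thrombin with DMSO for no effect and buffer wells lacking thrombin for full effect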
Target sequence (P00735 whole entry, looked up): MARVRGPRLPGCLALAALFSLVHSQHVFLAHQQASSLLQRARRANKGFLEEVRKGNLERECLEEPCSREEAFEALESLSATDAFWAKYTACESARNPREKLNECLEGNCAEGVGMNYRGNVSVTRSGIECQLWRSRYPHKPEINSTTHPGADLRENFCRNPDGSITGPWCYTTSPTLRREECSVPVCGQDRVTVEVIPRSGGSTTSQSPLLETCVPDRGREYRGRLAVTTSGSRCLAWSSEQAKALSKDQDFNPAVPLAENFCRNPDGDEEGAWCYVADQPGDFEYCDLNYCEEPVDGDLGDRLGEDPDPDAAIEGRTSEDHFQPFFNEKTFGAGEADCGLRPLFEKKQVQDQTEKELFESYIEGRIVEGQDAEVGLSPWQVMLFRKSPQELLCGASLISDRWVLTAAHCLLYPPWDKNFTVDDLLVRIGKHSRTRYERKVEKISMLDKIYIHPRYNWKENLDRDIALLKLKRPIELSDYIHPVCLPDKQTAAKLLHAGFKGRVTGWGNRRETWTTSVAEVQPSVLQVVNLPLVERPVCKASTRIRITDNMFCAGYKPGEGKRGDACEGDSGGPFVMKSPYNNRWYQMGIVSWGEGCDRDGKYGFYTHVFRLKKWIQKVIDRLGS
Numbers without * were called inactive; x = not tested or not shown. Unless noted, no stated cut-off is given here; in the data, active means inhibition above about 40%; inactive means the rest.

SMILES	STEP inh	SUMO1-SIM PPI	LMPTP inh	DNMT1 block	Scp-1 inhibitor	Rpn11 inh	Scp1 confirm	MG interference	Scp-1 Tm shift	DNMT1 inh conf	Beacon interf	Rpn11 inh conf	MMP-2 inh	Thrombin FP	others
Cc1nn(Cc2cccc(C(=O)NC(C)c3ccc(C(C)(C)C)cc3)c2)c(C)c1[N+](=O)[O-] (stereo unspecified)	-1	3	5	-1	-13	2	x	x	x	x	x	x	x	x
Cc1ccc(CSCC(=O)N/N=C/c2ccc(OCC(=O)Nc3ccc(C)cc3)cc2)cc1	11	1	44	69*	112*	102*	80*	-11	-29	5	4	80*	19	12
Clc1ccc(OCc2nn3c(-c4ccco4)nnc3s2)c(Cl)c1	4	0	32	39	81*	90*	70*	-11	2	x	x	27	6	7
COc1ccc(O)c(/C=N/NC(=O)c2c(C)nnn2-c2nonc2N)c1	68*	-5	16	96*	100*	171*	86*	-9	-12	6	1	184*	21	26
Cc1ccccc1NC(=O)Cn1nnc(S(=O)(=O)c2ccc(C(C)(C)C)cc2)c1N	21	10	48	61*	106*	55*	76*	-19	-29	-1	2	31	-17	-6
COc1cccc2cc(C(=O)Nc3ccc(F)cc3)c(=Nc3ccc(C(=O)O)cc3)oc12	-2	22	35	10	102*	128*	23	-17	x	x	x	117*	-4	-17
O=C(CSc1nnc(SCc2ccccc2)s1)N/N=C/C=C/c1ccccc1[N+](=O)[O-]	4	-5	2	-2	-12	-2	x	x	x	x	x	x	x	x
Cc1ccc(-n2nnc3c(=O)n(CC(=O)NCc4ccccc4)cnc32)cc1	33	24	28	26	93*	43*	86*	-2	-10	x	x	49*	26	-19
O=C(Nc1ccc(-c2nc3ccccc3s2)c(O)c1)C1=COCCO1	22	2	53*	70*	98*	48*	71*	-7	9.9*	5	5	43*	38	-20
COc1ccccc1-n1cnc2c(c1=O)c1nc3ccccc3nc1n2-c1ccc(C)c(C)c1	17	1	7	24	96*	54*	67*	-6	-8	x	x	24	-23	0
O=C(O)c1cc(-c2ccco2)nn1-c1cccc(Cl)c1	16	44*	8	105*	66*	42*	58*	-15	8.4*	7	-2	19	15	6
COC(=O)c1ccc(C)c(NC(=O)CSc2sc3c(O)cc(=O)[nH]c3c2C#N)c1	17	38	38	27	68*	44*	53*	-21	12*	x	x	24	24	-5
CN(c1cccc(NC(=O)c2ccc(N(C)S(=O)(=O)c3ccccc3)cc2)c1)S(C)(=O)=O	0	-3	1	-8	-15	3	x	x	x	x	x	x	x	x
CSc1nc2nccc(-c3ccc(Cl)cc3)n2n1	5	1	25	10	84*	83*	71*	-14	-22	x	x	36	66*	-10
Cc1ccc(C(=O)O)cc1-c1ccc(/C=C2/NC(=O)N(c3ccccc3)C2=O)o1	5	25	4	92*	63*	42*	68*	-12	13*	34*	-2	75*	18	31	Beacon interf DR=>99
CC(=O)Nc1ccc(NC(=O)C2CCCN2/C=C/C(=O)C(F)(F)F)cc1 (stereo unspecified)	1	-5	-1	1	2	1	x	x	x	x	x	x	x	x
O=C(O)c1ccc(COc2ccccc2[N+](=O)[O-])o1	0	-6	-1	19	24	-12	x	x	x	x	x	x	x	x
COc1ccc(OCC(=O)N2CCC3(CC2)CC(=O)c2ccccc2O3)cc1	2	5	1	0	-7	-13	x	x	x	x	x	x	x	x
COc1ccccc1C(=O)COC(=O)c1cc(=O)[nH]c2ccccc12	0	-31	-1	2	-5	-3	x	x	x	x	x	x	x	x
O=C(Nc1ccc2c(c1)C(=O)NC2=O)c1cc(Cl)ccc1Cl	-1	-130	-14	-1	-13	-7	x	x	x	x	x	x	x	x
Cn1c(=O)cc(OCC(=O)NCCC2=CCCCC2)c2ccccc21	-1	1	-1	1	-3	1	-8	-10	x	x	x	x	x	x
COc1cc(/C=C2\C(=N)N3N=C(S(C)(=O)=O)SC3=NC2=O)ccc1OC(=O)c1ccco1	1	4	1	20	52*	44*	68*	-14	11*	x	x	5	-20	7
